Laboratory results published in ChEMBL document CHEMBL3745654, “N-Alkylated arylsulfonamides of (aryloxy)ethyl piperidines: 5-HT(7) receptor selectivity versus multireceptor profile” (Bioorg Med Chem, 2016).
Active and inactive are the calls of the source. The rule behind the calls is not given here.

Columns and labels:
[1] = molecular target: 5-hydroxytryptamine receptor 7 (Homo sapiens, UniProt P34969); assay: Antagonist activity at human 5-HT7B receptor expressed in HEK293 cells assessed as inhibition of 5-carboxamidotryptamine-induced cAMP production; format: functional, cell-based
Procedure, shortened: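 HEK293 cells stably expressing human 5-HT7b receptor. Compound's ability to inhibit cAMP production induced by 10 nM 5-CT was measured in triplicate at 8 concentrations (10^-11 to 10^-4 M). Kb = IC50/(1 + A/EC50), where A is agonist concentration.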

[2] = molecular target: T1, Adrenergic receptor alpha-1 (Rattus norvegicus, UniProt P15823+P23944+P43140); assay: Displacement of [3H]-Prazosin form rat cerebral cortex alpha-1 adrenergic receptor after 60 mins by scintillation counting method; format: tissue-based
T1 sequence (P15823 whole entry): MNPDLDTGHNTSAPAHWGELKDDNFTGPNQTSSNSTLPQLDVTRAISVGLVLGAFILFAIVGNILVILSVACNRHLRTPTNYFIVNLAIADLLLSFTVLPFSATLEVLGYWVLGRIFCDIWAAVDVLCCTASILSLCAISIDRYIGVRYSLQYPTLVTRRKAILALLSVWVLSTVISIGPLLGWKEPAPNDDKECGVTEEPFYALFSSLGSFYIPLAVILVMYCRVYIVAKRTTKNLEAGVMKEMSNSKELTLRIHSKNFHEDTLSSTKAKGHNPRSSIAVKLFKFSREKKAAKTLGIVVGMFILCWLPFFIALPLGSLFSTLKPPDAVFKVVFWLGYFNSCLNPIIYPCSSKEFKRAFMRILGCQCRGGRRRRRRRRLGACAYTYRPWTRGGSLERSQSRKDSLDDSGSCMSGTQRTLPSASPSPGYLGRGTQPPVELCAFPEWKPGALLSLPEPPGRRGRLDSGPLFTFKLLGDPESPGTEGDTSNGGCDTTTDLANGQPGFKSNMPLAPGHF
T1 sequence (P23944 whole entry): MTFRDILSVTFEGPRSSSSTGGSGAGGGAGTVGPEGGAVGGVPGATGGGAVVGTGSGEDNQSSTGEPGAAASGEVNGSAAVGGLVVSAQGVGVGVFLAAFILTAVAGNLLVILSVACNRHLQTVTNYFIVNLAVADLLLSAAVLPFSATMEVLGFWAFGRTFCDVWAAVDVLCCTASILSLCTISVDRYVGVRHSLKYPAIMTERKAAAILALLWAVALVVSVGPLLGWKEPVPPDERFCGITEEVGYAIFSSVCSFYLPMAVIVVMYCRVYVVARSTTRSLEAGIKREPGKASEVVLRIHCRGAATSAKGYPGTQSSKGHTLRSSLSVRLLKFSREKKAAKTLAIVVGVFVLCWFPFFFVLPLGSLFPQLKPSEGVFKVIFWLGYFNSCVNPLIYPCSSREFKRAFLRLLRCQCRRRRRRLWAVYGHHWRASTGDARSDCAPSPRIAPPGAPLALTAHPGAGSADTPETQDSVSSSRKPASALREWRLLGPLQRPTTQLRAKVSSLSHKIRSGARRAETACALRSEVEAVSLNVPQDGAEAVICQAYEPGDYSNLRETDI
T1 sequence (P43140 whole entry): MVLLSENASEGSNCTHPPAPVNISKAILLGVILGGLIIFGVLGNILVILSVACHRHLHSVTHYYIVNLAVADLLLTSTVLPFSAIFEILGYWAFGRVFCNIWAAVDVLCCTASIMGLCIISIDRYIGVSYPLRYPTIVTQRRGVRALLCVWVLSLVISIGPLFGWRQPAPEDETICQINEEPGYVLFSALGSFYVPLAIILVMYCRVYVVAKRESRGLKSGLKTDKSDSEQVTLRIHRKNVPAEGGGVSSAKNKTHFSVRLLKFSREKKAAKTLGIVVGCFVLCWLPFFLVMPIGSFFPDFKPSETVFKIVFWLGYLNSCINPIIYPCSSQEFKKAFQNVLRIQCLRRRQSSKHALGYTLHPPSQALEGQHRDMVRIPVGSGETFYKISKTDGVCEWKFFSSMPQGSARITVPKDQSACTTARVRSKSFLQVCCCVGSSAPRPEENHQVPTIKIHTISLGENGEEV
Procedure, shortened: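 Rat cerebral cortex membranes incubated with [3H]-prazosin (22 Ci/mmol; 0.6 nM). Compound tested at seven or eight concentrations (1 nM upward). Ki calculated by Cheng–Prusoff.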

[3] = Intrinsic clearance in mouse liver microsomes at 20 uM at pH 7.4 incubated for 15 mins by UPLC/MS analysis in presence of NADPH; format: ADME; conditions: read-out: CLH
[4] = Metabolic stability in mouse liver microsomes assessed as retention time of compound at 20 uM at pH 7.4 incubated for 15 mins by UPLC/MS analysis in presence of NADPH; format: ADME; conditions: pH 7.4, 0.25 h
Procedure, shortened: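 Compound (20 µM) incubated with mouse liver microsomes (0.2 mg/ml) in 100 mM potassium phosphate, pH 7.4, 37 °C. Reaction started with NADPH-regenerating system; blank without NADPH run in parallel. Sampling at 5, 15, 30 and 60 min (some to 120 min), in duplicate. Levallorphan internal standard; UPLC/MS quantitation. t1/2 from ln % remaining vs time.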

[5] = molecular target: D(2) dopamine receptor (Homo sapiens, UniProt P14416); assay: Antagonist activity at human dopamine D2L receptor expressed in HEK293 cells assessed as inhibition of dopamine-induced cAMP level at 1 uM; format: functional, cell-based
Procedure, shortened: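 Cellular functional cAMP antagonist assay in HEK293 cells, run externally. Inhibition of control agonist response (dopamine 30 nM) measured with compound at 10^-6 M.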

[6] = molecular target: 5-hydroxytryptamine receptor 2A (Homo sapiens, UniProt P28223); assay: Antagonist activity at human 5-HT2A receptor expressed in HEK293 cells assessed as inhibition of serotonin-induced inositol-1-phosphate accumulation at 1 uM after 30 mins by HTRF assay; format: functional, cell-based
Procedure, shortened: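 Cellular functional antagonist assay in HEK293 cells stably expressing human 5-HT2A receptor, run externally. Inhibition of control agonist response (serotonin 100 nM) measured with compound at 10^-6 M.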

[7] = tested on: Rattus norvegicus; assay: Effect on exploratory activity in PCP-treated Sprague-Dawley rat at 1 mg/kg, ip dosed 1 hr and 15 mins before familiarization phase by novel object recognition test; format: functional, organism-based
Procedure, shortened: (§1)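 Male Sprague–Dawley rats (~250 g), 7–12 per group, PCP-induced deficit model. Compounds ip 1 h and 15 min before T1. Day 1: 5-min arena habituation. Day 2: two 3-min trials 1 h apart, with two identical objects, then one replaced by a novel object. Exploration and distance video-tracked; discrimination index computed; ANOVA with Newman–Keuls.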

[8] = tested on: Rattus norvegicus; assay: Pro-cognitive effect in ip dosed Sprague-Dawley rat assessed as amelioration of PCP-induced memory deficit dosed 1 hr and 15 mins before familiarization phase by novel object recognition test; format: functional; conditions: for minimal effective dose: read-out: MED; procedure, shortened: as §1
[9] = tested on: Mus musculus; assay: Antidepressant-like activity in ip dosed Swiss albino mouse assessed as reduction in immobility time dosed 60 mins before test measured after 6 mins by forced swim test; format: functional; conditions: read-out: MED
Procedure, shortened: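 Male Swiss albino mice (22–26 g), 7–12 per dose. Compounds dissolved in distilled water and given ip 60 min before test. Each mouse placed for 6 min in a glass cylinder with 10 cm of water at 23–25 °C. Immobility (floating with minimal movement) scored over the last 4 min by a blinded observer. One-way ANOVA with Bonferroni.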

5-hydroxytryptamine receptor 7, sequence (P34969 whole entry): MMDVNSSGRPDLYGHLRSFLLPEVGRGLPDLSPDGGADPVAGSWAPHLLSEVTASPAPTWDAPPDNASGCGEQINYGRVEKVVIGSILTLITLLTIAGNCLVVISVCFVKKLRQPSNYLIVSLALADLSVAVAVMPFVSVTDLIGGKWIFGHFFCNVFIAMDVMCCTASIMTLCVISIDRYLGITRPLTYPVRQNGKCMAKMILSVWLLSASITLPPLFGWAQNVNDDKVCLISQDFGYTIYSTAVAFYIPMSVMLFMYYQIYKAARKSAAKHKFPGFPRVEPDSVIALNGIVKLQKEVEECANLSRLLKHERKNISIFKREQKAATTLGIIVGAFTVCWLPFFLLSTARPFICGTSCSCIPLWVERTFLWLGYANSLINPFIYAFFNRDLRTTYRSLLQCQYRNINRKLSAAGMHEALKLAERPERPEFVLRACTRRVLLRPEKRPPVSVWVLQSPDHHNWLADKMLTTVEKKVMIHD
D(2) dopamine receptor, sequence (P14416 whole entry): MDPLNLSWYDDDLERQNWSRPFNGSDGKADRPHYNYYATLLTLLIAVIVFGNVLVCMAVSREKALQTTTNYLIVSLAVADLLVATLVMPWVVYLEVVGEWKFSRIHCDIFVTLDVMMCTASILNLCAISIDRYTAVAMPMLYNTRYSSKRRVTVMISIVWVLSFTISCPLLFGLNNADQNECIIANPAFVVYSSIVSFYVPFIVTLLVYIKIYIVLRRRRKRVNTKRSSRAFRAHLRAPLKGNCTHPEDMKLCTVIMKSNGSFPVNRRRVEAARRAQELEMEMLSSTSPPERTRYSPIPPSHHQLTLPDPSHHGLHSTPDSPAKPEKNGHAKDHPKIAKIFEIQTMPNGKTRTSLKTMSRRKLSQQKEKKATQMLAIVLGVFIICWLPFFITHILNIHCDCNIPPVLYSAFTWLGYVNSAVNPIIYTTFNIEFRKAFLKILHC
5-hydroxytryptamine receptor 2A, sequence (P28223 whole entry): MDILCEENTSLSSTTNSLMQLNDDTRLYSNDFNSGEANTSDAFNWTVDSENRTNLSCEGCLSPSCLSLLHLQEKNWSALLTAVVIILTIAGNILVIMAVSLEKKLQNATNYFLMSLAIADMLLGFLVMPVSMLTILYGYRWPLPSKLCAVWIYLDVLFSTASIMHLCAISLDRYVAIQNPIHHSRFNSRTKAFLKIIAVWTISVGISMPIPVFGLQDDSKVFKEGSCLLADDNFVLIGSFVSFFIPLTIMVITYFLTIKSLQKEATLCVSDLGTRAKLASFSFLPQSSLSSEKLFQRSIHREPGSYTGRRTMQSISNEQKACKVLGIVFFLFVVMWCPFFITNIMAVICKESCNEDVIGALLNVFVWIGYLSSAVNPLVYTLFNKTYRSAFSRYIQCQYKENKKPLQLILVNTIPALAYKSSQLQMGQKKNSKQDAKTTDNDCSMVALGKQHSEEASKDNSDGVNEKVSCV

For `CN(C1CCN(CCOc2ccccc2C(C)(C)C)CC1)S(=O)(=O)c1cnn(C)c1`, the Kb [1] was 82 nM, the Ki [2] was > 300 nM and the microsomal CLint at 20 µM [3] was 190 µL/min/mg. The Retention_time [4] was 5.22 min.
In the case of `CN(C1CCN(CCOc2ccccc2-c2ccccc2)CC1)S(=O)(=O)c1cnn(C)c1`, the Kb [1] is reported as 41 nM, the inhibition [5] is reported as 93% and the inhibition [6] is reported as 85%. For the same compound, the Ki [2] was > 300 nM, the microsomal CLint at 20 µM [3] was 167 µL/min/mg and the Retention_time [4] was 4.88 min.
With `Cn1cc(S(=O)(=O)N(CC2CC2)C2CCN(CCOc3ccccc3-c3ccccc3)CC2)cn1` the Activity [7] was “inactive”, the Kb [1] was 79 nM and the inhibition [5] was 94%. The inhibition [6] was 94%, the Activity [8] was “Dose-dependent effect” and the minimal effective dose [8] was 1 mg/kg. For the same compound, the minimal effective dose [9] was 1.25 mg/kg, the Ki [2] was > 300 nM and the microsomal CLint at 20 µM [3] was 55.9 µL/min/mg. The Retention_time [4] was 5.46 min.
For `Cn1cc(S(=O)(=O)N(CC2CC2)C2CCN(CCOc3ccccc3C(C)(C)C)CC2)cn1`, the Activity [7] was “inactive”, the Kb [1] was 64 nM and the Activity [8] was “Dose-dependent effect”. The minimal effective dose [8] was 1 mg/kg, the minimal effective dose [9] was 1.25 mg/kg and the Ki [2] was > 300 nM. For the same compound, the microsomal CLint at 20 µM [3] was 77.9 µL/min/mg and the Retention_time [4] was 5.74 min.
